Data as given in ChEMBL document CHEMBL1153523, “Design, synthesis, and biological activity of a family of novel ceramide analogues in chemoresistant breast cancer cells” (J Med Chem, 2009).
Activity calls are given as the source filed them. No cut-off for these calls is given here.

Key:
[1] = tested on: MCF7; assay: Inhibition of clonogenic survival of human MCF7 cells after 10 days by microscopy; assay type: functional, cell-based; settings: MCF7, 240 h
Method in brief: (§1)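 Clonogenic survival: cells were treated at 0.1 to 20 µM for 10 days. Colonies were then fixed and stained, and counts were expressed as percent of vehicle control.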

[2] = tested on: MDA-MB-231; assay: Inhibition of clonogenic survival of endocrine-resistant human MDA-MB-231 cells after 10 days by microscopy; assay type: functional, cell-based; settings: MDA-MB-231, 240 h; method in brief: as §1
[3] = tested on: MCF7; assay: Inhibition of clonogenic survival of tumor necrosis factor-resistant human MCF7 cells after 10 days by microscopy; assay type: functional, cell-based; settings: MCF7, 240 h; method in brief: as §1
[4] = tested on: MCF7; assay: Induction of apoptosis in human MCF7 cells assessed as appearance of nucleosomes in cytoplasm at 8.3 uM after 24 hrs by ELISA relative to DMSO control; assay type: functional
Method in brief: (§2)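 Apoptosis in MCF-7 cells was measured by a cell death detection ELISA after 24 h exposure at 8.3 or 9.4 µM. Values are mean ± SE of three independent experiments.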

[5] = Antiproliferative activity against human MCF10A cells at 100 uM after 24 hrs by MTT assay; assay type: cell-based; settings: mcf-10a
Method in brief: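 Normal MCF10A breast epithelial cells were exposed to drug at 0.1–100 µM for 24 h, and proliferation was measured. Values are mean ± SE of four independent experiments.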

[6] = tested on: MCF7; assay: Selectivity for tumor necrosis factor-resistant human MCF7 cells over human MCF10A cells
[7] = tested on: MCF7; assay: Increase in endogenous sphingosine-1-phosphate level in human MCF7 cells at 10 uM after by ESI/MS/MS analysis; assay type: functional, cell-based
Method in brief: (§3)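 MCF-7, MDA-MB-231 or MCF-7TN-R cells were treated at 10 µM for 24 h, and cellular sphingolipid species were then quantified. Values are mean ± SE of two independent experiments.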

[8] = tested on: MDA-MB-231; assay: Increase in endogenous sphingosine-1-phosphate level in endocrine-resistant human MDA-MB-231 cells at 10 uM after by ESI/MS/MS analysis; assay type: functional, cell-based; method in brief: as §3
[9] = tested on: MCF7; assay: Increase in endogenous sphingosine-1-phosphate level in tumor necrosis factor-resistant human MCF7 cells at 10 uM after by ESI/MS/MS analysis; assay type: functional, cell-based; method in brief: as §3
[10] = tested on: MCF7; assay: Inhibition of clonogenic survival of human MCF7 cells at 0.1 to 20 uM after 10 days by microscopy; assay type: functional, cell-based; method in brief: as §1
[11] = tested on: MDA-MB-231; assay: Inhibition of clonogenic survival of endocrine-resistant human MDA-MB-231 cells at 0.1 to 20 uM after 10 days by microscopy; assay type: functional, cell-based; method in brief: as §1
[12] = tested on: MCF7; assay: Inhibition of clonogenic survival of tumor necrosis factor-resistant human MCF7 cells at 0.1 to 20 uM after 10 days by microscopy; assay type: functional, cell-based; method in brief: as §1
[13] = tested on: MCF7; assay: Induction of apoptosis in human MCF7 cells assessed as appearance of nucleosomes in cytoplasm at 9.4 uM after 24 hrs by ELISA relative to DMSO control; assay type: functional; method in brief: as §2
[14] = tested on: MCF7; assay: Increase in endogenous dihydrosphingosine level in tumor necrosis factor-resistant human MCF7 cells at 10 uM after 24 hrs by ESI/MS/MS analysis relative to DMSO control; assay type: functional; method in brief: as §3
[15] = tested on: MCF7; assay: Decrease in endogenous sphingosine-1-phosphate level in human MCF7 cells at 10 uM after by ESI/MS/MS analysis; assay type: functional, cell-based; method in brief: as §3
[16] = tested on: MDA-MB-231; assay: Decrease in endogenous sphingosine-1-phosphate level in endocrine-resistant human MDA-MB-231 cells at 10 uM after by ESI/MS/MS analysis; assay type: functional, cell-based; method in brief: as §3
[17] = tested on: MCF7; assay: Decrease in endogenous sphingosine-1-phosphate level in tumor necrosis factor-resistant human MCF7 cells at 10 uM after by ESI/MS/MS analysis; assay type: functional, cell-based; method in brief: as §3

SMILES: CCCCCCCCCCCCCCC[C@H](O)[C@@H](CO)NC(=O)CCCCCCC (single isomer, unassigned)
- IC50 [1]: 31.7 µM
- IC50 [2]: 41.4 µM
- IC50 [3]: 49.6 µM

SMILES: CCCCCCCCCCCCC/C=C/[C@@H](O)[C@H](CO)NC(=O)CCCCCCC
- IC50 [1]: 4.2 µM
- IC50 [2]: 3 µM
- IC50 [3]: 8.6 µM
- fold change (FC) [4]: 5
- Activity [5]: Non-toxic
- Ratio [6]: >50
- Activity [7]: Active
- Activity [8]: Active
- Activity [9]: Active

SMILES: CCCCCCCCCCCCCCNC(=O)[C@H](CO)NCc1ccccc1
- IC50 [1]: 5 µM
- IC50 [2]: 10.5 µM
- IC50 [3]: 15.2 µM
- Activity [10]: Active
- Activity [11]: Active
- Activity [12]: Active

SMILES: CCCCCCCCCCCCCCNC(=O)[C@H](CO)/N=C/c1ccccc1
- IC50 [1]: 4.7 µM
- IC50 [2]: 2.4 µM
- IC50 [3]: 7.7 µM
- fold change (FC) [13]: 5.4
- Activity [5]: Non-toxic
- fold change (FC) [14]: 50
- Activity [15]: Active
- Activity [16]: Active
- Activity [17]: Active
- Activity [10]: Active
- Activity [11]: Active
- Activity [12]: Active

SMILES: CCCCCCCCCCCCCCNC(=O)[C@H](CO)NC(=O)c1cc(OC)cc(OC)c1
- IC50 [1]: 11.2 µM
- IC50 [2]: 6.6 µM
- IC50 [3]: 15 µM
- Activity [10]: Active
- Activity [11]: Active
- Activity [12]: Active

SMILES: CCCCCCCCCCCCCCNC(=O)[C@H](CO)NC(C)=O
- IC50 [1]: 44.7 µM
- IC50 [2]: 75.1 µM
- IC50 [3]: 52.7 µM
- Activity [10]: Active
- Activity [11]: Active
- Activity [12]: Active

SMILES: CCCCCCCCCCCCCCNC(=O)[C@H](CO)NC(=O)C(C)(C)C
- IC50 [1]: 6.7 µM
- IC50 [2]: 6.1 µM
- IC50 [3]: 11.1 µM
- Activity [10]: Active
- Activity [11]: Active
- Activity [12]: Active

SMILES: CCCCCCCCCCCCCCNC(=O)[C@H](CO)NC(=O)C1CCCCC1
- IC50 [1]: 7.2 µM
- IC50 [2]: 11.5 µM
- IC50 [3]: 23.5 µM
- Activity [10]: Active
- Activity [11]: Active
- Activity [12]: Active
